B1: tRNA (parent)
chain: GUUCCGUUGGCGUAAUGGUAACGCGUCUCCCUCCUAAGGAGAAGACUGCGGGUUCGAGUCCCGUACGGAACG

Variants of: B1
Experiment: yeast fitness, log relative to wild type (ln ratio); higher = fitter; tRNA-Arg(CCU), competitive growth, 37 C, 1 M NaCl
Method in brief: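 Two independent transformations put a combinatorial tRNA-Arg(CCU) variant library on a HIS3 centromeric plasmid into BY4742 lacking the chromosomal gene. Pools were grown in SC-HIS at 30 °C for 4 generations, then in SC-HIS 1M NaCl at 37 °C for ~6.5 generations (~26.5 h), with three outputs taken per input. Fitness compares a genotype's generations with the wild type's as a natural log ratio. Those generations are OD-scaled log2 output/input frequencies, inverse-variance weighted across replicates, from 125 bp paired-end Illumina counts.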

In order of falling “yeast fitness (ln)” value:
1. AGUCCAUUGGCGUAAUGGUAACGCGUCUCCCUCCUAAGGAGAAGAUUGCGGGUUCGAGUCCCGUAUGGAGCG [G1A U2G G6A C46U C66U A70G]  -0.11
2. AGUCCAUUGGCGUAAUGGUAACGCGUUUCCCUCCUAAGGAGAAGACUGCGGGUUCGAGUCCCGUAAGGAUCG [G1A U2G G6A C27U C66A A70U]  -0.129
3. AGUCCAUUGGCGUAAUGGUAACGCGUCUCCCUCCUAAGGAGAAGAUUGCGGGUUCGAGUCCCGUAAGGAUUG [G1A U2G G6A C46U C66A A70U C71U]  -0.134
4. AGUCCAUUGGCGUAAUGGUAACGCGUCUCCCUCCUAAGGAGAAGAUUGCGGGUUCGAGUCCCGUAUGGGUUG [G1A U2G G6A C46U C66U A69G A70U C71U]  -0.141
5. AGUCCAUUGGCGUAAUGGUAACGCGUUUCCCUCCUAAGGAGAAGAUUGCGGGUUCGAGUCCCGUACGGAACG [G1A U2G G6A C27U C46U]  -0.154
6. AGUCCAUUGGCGUAAUGGUAACGCGUCUCCCUCCUAAGGAGAAGAUUGCGGGUUCGAGUCCCGUACGGGGUG [G1A U2G G6A C46U A69G A70G C71U]  -0.162
7. AGUCCAUUGGCGUAAUGGUAACGCGUUUCCCUCCUAAGGAGAAGACUGCGGGUUCGAGUCCCGUAUGGAUUG [G1A U2G G6A C27U C66U A70U C71U]  -0.164
8. AGUCCAUUGGCGUAAUGGUAACGCGUUUCCCUCCUAAGGAGAAGAUUGCGGGUUCGAGUCCCGUAAGGAAUG [G1A U2G G6A C27U C46U C66A C71U]  -0.179
9. AGUCCAUUGGCGUAAUGGUAACGCGUUUCCCUCCUAAGGAGAAGAUUGCGGGUUCGAGUCCCGUACGGAAUG [G1A U2G G6A C27U C46U C71U]  -0.182
10. AGUCCAUUGGCGUAAUGGUAACGCGUCUCCCUCCUAAGGAGAAGAUUGCGGGUUCGAGUCCCGUAAGGAGUG [G1A U2G G6A C46U C66A A70G C71U]  -0.185
11. AGUCCAUUGGCGUAAUGGUAACGCGUUUCCCUCCUAAGGAGAAGAUUGCGGGUUCGAGUCCCGUAAGGAUCG [G1A U2G G6A C27U C46U C66A A70U]  -0.187
12. AGUCCAUUGGCGUAAUGGUAACGCGUCUCCCUCCUAAGGAGAAGAUUGCGGGUUCGAGUCCCGUACGGGAUG [G1A U2G G6A C46U A69G C71U]  -0.193
13. AGUCCAUUGGCGUAAUGGUAACGCGUUUCCCUCCUAAGGAGAAGAUUGCGGGUUCGAGUCCCGUAUGGAAUG [G1A U2G G6A C27U C46U C66U C71U]  -0.196
14. AGUCCAUUGGCGUAAUGGUAACGCGUUUCCCUCCUAAGGAGAAGAUUGCGGGUUCGAGUCCCGUAUGGGUCG [G1A U2G G6A C27U C46U C66U A69G A70U]  -0.219
15. AGUCCAUUGGCGUAAUGGUAACGCGUUUCCCUCCUAAGGAGAAGACUGCGGGUUCGAGUCCCGUAUGGAACG [G1A U2G G6A C27U C66U]  -0.221
16. AGUCCAUUGGCGUAAUGGUAACGCGUUUCCCUCCUAAGGAGAAGACUGCGGGUUCGAGUCCCGUAUGGAUCG [G1A U2G G6A C27U C66U A70U]  -0.234
17. AGUCCAUUGGCGUAAUGGUAACGCGUUUCCCUCCUAAGGAGACGACUGCGGGUUCGAGUCCCGUAUGGAUCG [G1A U2G G6A C27U A43C C66U A70U]  -0.236
18. AGUCCAUUGGCGUAAUGGUAACGCGUCUCCCUCCUAAGGAGAAGAUUGCGGGUUCGAGUCCCGUACGGAGUG [G1A U2G G6A C46U A70G C71U]  -0.245
19. AGUCCAUUGGCGUAAUGGUAACGCGUUUCCCUCCUAAGGAGAAGACUGCGGGUUCGAGUCCCGUACGGGUCG [G1A U2G G6A C27U A69G A70U]  -0.256
20. AGUCCAUUGGCGUAAUGGUAACGCGUUUCCCUCCUAAGGAGAAGAUUGCGGGUUCGAGUCCCGUAUGGAACG [G1A U2G G6A C27U C46U C66U]  -0.258
21. AGUCCAUUGGCGUAAUGGUAACGCGUCUCCCUCCUAAGGAGAAGAUUGCGGGUUCGAGUCCCGUACGGGUUG [G1A U2G G6A C46U A69G A70U C71U]  -0.259
22. AGUCCAUUGGCGUAAUGGUAACGCGUUUCCCUCCUAAGGAGAAGACUGCGGGUUCGAGUCCCGUAUGGGUCG [G1A U2G G6A C27U C66U A69G A70U]  -0.26
23. AGUCCAUUGGCGUAAUGGUAACGCGUUUCCCUCCUAAGGAGAAGACUGCGGGUUCGAGUCCCGUACGGAAUG [G1A U2G G6A C27U C71U]  -0.263
24. AGUCCAUUGGCGUAAUGGUAACGCGUUUCCCUCCUAAGGAGAAGAUUGCGGGUUCGAGUCCCGUACGGGAUG [G1A U2G G6A C27U C46U A69G C71U]  -0.269
25. AGUCCAUUGGCGUAAUGGUAACGCGUUUCCCUCCUAAGGAGAAGAUUGCGGGUUCGAGUCCCGUAUGGGGCG [G1A U2G G6A C27U C46U C66U A69G A70G]  -0.272
26. AGUCCAUUGGCGUAAUGGUAACGCGUUUCCCUCCUAAGGAGAAGAUUGCGGGUUCGAGUCCCGUAAGGAGUG [G1A U2G G6A C27U C46U C66A A70G C71U]  -0.282
27. AGUCCAUUGGCGUAAUGGUAACGCGUUUCCCUCCUAAGGAGAAGACUGCGGGUUCGAGUCCCGUAAGGAGCG [G1A U2G G6A C27U C66A A70G]  -0.296
28. AGUCCAUUGGCGUAAUGGUAACGCGUUUCCCUCCUAAGGAGAAGACUGCGGGUUCGAGUCCCGUAUGGAGUG [G1A U2G G6A C27U C66U A70G C71U]  -0.309
29. AGUCCAUUGGCGUAAUGGUAACGCGUUUCCCUCCUAAGGAGAAGACUGCGGGUUCGAGUCCCGUAUGGAGCG [G1A U2G G6A C27U C66U A70G]  -0.349
30. AGUCCAUUGGCGUAAUGGUAACGCGUUUCCCUCCUAAGGAGAAGACUGCGGGUUCGAGUCCCGUAAGGGGUG [G1A U2G G6A C27U C66A A69G A70G C71U]  -0.353
31. AGUCCAUUGGCGUAAUGGUAACGCGUCUCCCUCCUAAGGAGAAGAUUGCGGGUUCGAGUCCCGUAAGGGGUG [G1A U2G G6A C46U C66A A69G A70G C71U]  -0.354
32. AGUCCAUUGGCGUAAUGGUAACGCGUUUCCCUCCUAAGGAGACGACUGCGGGUUCGAGUCCCGUACGGAAUG [G1A U2G G6A C27U A43C C71U]  -0.357
33. AGUCCAUUGGCGUAAUGGUAACGCGUUUCCCUCCUAAGGAGAAGACUGCGGGUUCGAGUCCCGUACGGGGCG [G1A U2G G6A C27U A69G A70G]  -0.428
34. AGUCCAUUGGCGUAAUGGUAACGCGUUUCCCUCCUAAGGAGAAGACUGCGGGUUCGAGUCCCGUAUGGGGCG [G1A U2G G6A C27U C66U A69G A70G]  -0.431
35. AGUCCAUUGGCGUAAUGGUAACGCGUUUCCCUCCUAAGGAGAAGACUGCGGGUUCGAGUCCCGUAAGGAUUG [G1A U2G G6A C27U C66A A70U C71U]  -0.457
36. AGUCCAUUGGCGUAAUGGUAACGCGUUUCCCUCCUAAGGAGAAGACUGCGGGUUCGAGUCCCGUAUGGGUUG [G1A U2G G6A C27U C66U A69G A70U C71U]  -0.479
37. AGUCCAUUGGCGUAAUGGUAACGCGUCUCCCUCCUAAGGAGAAGAUUGCGGGUUCGAGUCCCGUACGGAUUG [G1A U2G G6A C46U A70U C71U]  -0.559

Reference: the RNAGym collection of RNA variant scans (doi:10.1038/s41586-018-0170-7)
